Results taken from ChEMBL document CHEMBL3045217, “Factors affecting the synergy of thiabendazole, sodium bicarbonate, and heat to control postharvest green mold of citrus fruit” (J Agric Food Chem, 2008).

What was measured:
Fruit surface [1] = test: Drug residues on Citrus sinensis cvs. Salustiana (Salustiana oranges) fruit surface at 600 mg/L treated for 3 min at 20 degC postharvest measured after overnight incubation at 17 degC by GC analysis; assay type: ADME; conditions: 0.05 h
In short: (§1)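 'Salustiana' oranges were washed with water and air-dried. They were dipped 1 or 3 min in TBZ 600 mg/L at 20 or 50 °C, or 1 min in TBZ 600 mg/L plus 2% SBC at 20 °C, then dried overnight at 17 °C in the dark. Surface residue was taken by water extraction and wax residue by chloroform extraction. Inner residue was measured in fruit after both extractions. Extracts were dried under N2, taken up in acetone and analysed by GC. Values are mg/kg on a whole-fruit basis.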

Cuticular wax [2] = test: Drug residues in Citrus sinensis cvs. Salustiana (Salustiana oranges) cuticular wax at 600 mg/L treated for 1 min at 50 degC postharvest measured after overnight incubation at 17 degC by GC analysis; assay type: ADME; in short: as §1
Penicillium digitatum [3] = test: Fungicidal activity against TBZ-sensitive Penicillium digitatum infected Valencia oranges assessed as postharvest green mold incidence at 400 mg/L treated for 1 min at 40 degC at 20 hr after fungal conidial inoculation measured after 7 days of storage at 20 degC (water Rvb = 66.7%); assay type: functional
Fruit [4] = test: Drug residues in Citrus sinensis cvs. Valencia late (Valencia oranges) at 400 mg/L treated for 1 min at 40 degC postharvest measured after 10 days of storage at 17 degC in presence of 2% SBC by GC analysis; assay type: ADME
In short: (§2)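 'Valencia' oranges were dipped 1 min in TBZ at 600 mg/L (20 °C, ±0.5, 1 or 2% wt/vol SBC), 400 mg/L (40 °C, ±SBC) or 200 mg/L (50 °C, alone), then air-dried. They were sampled at 0, 10 and 20 days at 17 °C. Peel of five fruit was frozen, and 5 g of homogenate was extracted with ethyl acetate/hexane (1/1) plus NaCl. The extract was dried under N2, taken up in acetone and analysed by GC. Results are mg/kg on a whole-fruit basis.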

Inner fruit [5] = test: Drug residues in Citrus sinensis cvs. Salustiana (Salustiana oranges) inner fruit at 600 mg/L treated for 1 min at 20 degC postharvest measured after overnight incubation at 17 degC by GC analysis; assay type: ADME; in short: as §1
Inner fruit [6] = test: Drug residues in Citrus sinensis cvs. Salustiana (Salustiana oranges) inner fruit at 600 mg/L treated for 3 min at 20 degC postharvest measured after overnight incubation at 17 degC by GC analysis; assay type: ADME; conditions: 0.05 h; in short: as §1
Fruit [7] = test: Drug residues in Citrus sinensis cvs. Valencia late (Valencia oranges) at 400 mg/L treated for 1 min at 40 degC postharvest measured after 10 days of storage at 17 degC in presence of 1% SBC by GC analysis; assay type: ADME; in short: as §2
Penicillium digitatum [8] = test: Fungicidal activity against Penicillium digitatum infected Valenica oranges assessed as fruit weight loss at 400 mg/L treated for 1 min at 40 degC postharvest at 20 hr after fungal conidial inoculation measured after 21 days of storage at 17 degC in presence of 1% SBC (water Rvb = 12.71%); assay type: functional
Penicillium digitatum [9] = test: Fungicidal activity against Penicillium digitatum infected Valenica oranges assessed as fruit weight loss at 400 mg/L treated for 1 min at 40 degC postharvest at 20 hr after fungal conidial inoculation measured after 14 days of storage at 17 degC (water Rvb = 6.24%); assay type: functional
Cuticular wax [10] = test: Drug residues in Citrus sinensis cvs. Salustiana (Salustiana oranges) cuticular wax at 600 mg/L treated for 1 min at 20 degC postharvest measured after overnight incubation at 17 degC by GC analysis; assay type: ADME; in short: as §1
Fruit [11] = test: Drug residues in Citrus sinensis cvs. Valencia late (Valencia oranges) at 600 mg/L treated for 1 min at 20 degC postharvest measured after 20 days of storage at 17 degC in presence of 1% SBC by GC analysis; assay type: ADME; in short: as §2
Fruit [12] = test: Total drug residues in Citrus sinensis cvs. Salustiana (Salustiana oranges) fruit at 600 mg/L treated for 1 min at 50 degC postharvest measured after overnight incubation at 17 degC by GC analysis; assay type: ADME
In short: (§3)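 'Salustiana' oranges were water-washed, dried, dipped, then dried overnight at 17 °C in the dark. Unextracted fruit were used for total residues. Peel from five oranges was frozen at -18 °C. 5 g homogenized peel was extracted with 10 mL ethyl acetate/hexane (1/1) plus 2 g NaCl, shaken 30 min, then 1 mL of organic layer was dried under N2, redissolved in acetone, and run by GC without cleanup. Results are on a whole-fruit basis.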

Fruit [13] = test: Total drug residues in Citrus sinensis cvs. Salustiana (Salustiana oranges) fruit at 600 mg/L treated for 3 min at 20 degC postharvest measured after overnight incubation at 17 degC by GC analysis; assay type: ADME; conditions: 0.05 h; in short: as §3
Penicillium digitatum [14] = test: Fungicidal activity against Penicillium digitatum infected Valenica oranges assessed as fruit weight loss at 600 mg/L treated for 1 min at 20 degC postharvest at 20 hr after fungal conidial inoculation measured after 21 days of storage at 17 degC in presence of 0.5% SBC (water Rvb = 10.79%); assay type: functional
Penicillium digitatum [15] = test: Fungicidal activity against Penicillium digitatum infected Valenica oranges assessed as fruit weight loss at 400 mg/L treated for 1 min at 40 degC postharvest at 20 hr after fungal conidial inoculation measured after 21 days of storage at 17 degC in presence of 0.5% SBC (water Rvb = 11.43%); assay type: functional
Fruit [16] = test: Drug residues in Citrus sinensis cvs. Valencia late (Valencia oranges) at 200 mg/L treated for 1 min at 50 degC postharvest measured after 10 days of storage at 17 degC by GC analysis; assay type: ADME; in short: as §2
Penicillium digitatum [17] = test: Fungicidal activity against Penicillium digitatum infected Valenica oranges assessed as fruit weight loss at 400 mg/L treated for 1 min at 40 degC postharvest at 20 hr after fungal conidial inoculation measured after 7 days of storage at 17 degC in presence of 1% SBC (water Rvb = 4.49%); assay type: functional
Fruit [18] = test: Drug residues in Citrus sinensis cvs. Valencia late (Valencia oranges) at 600 mg/L treated for 1 min at 20 degC postharvest measured after 10 days of storage at 17 degC in presence of 2% SBC by GC analysis; assay type: ADME; in short: as §2
Penicillium digitatum [19] = test: Fungicidal activity against TBZ-sensitive Penicillium digitatum infected Nova mandarins assessed as postharvest green mold incidence at 400 mg/L treated for 1 min at 40 degC at 20 hr after fungal conidial inoculation measured after 5 days of storage at 20 degC in presence of 0.5% SBC (water Rvb = 100%); assay type: functional
In short: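 Fruit were surface-disinfected in 1 g/L hypochlorite for 30 s, rinsed, dried, then wounded twice equatorially (2 mm × 2 mm rod). Inoculation was a 1 min dip in P. digitatum conidia, 1 × 10^5 conidia/mL final. Fruit were held 20 h at 20 °C and 90% RH, dipped 1 min (SBC wt/vol), and air-dried. Storage was 20 °C, 90% RH. Decay incidence (% fruit with lesions) was scored at 5 d for mandarins and 7 d for oranges. Three replicates of 40 fruit were used; arcsin-transformed data were compared by LSD, p ≤ 0.05.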

Penicillium digitatum [20] = test: Fungicidal activity against TBZ-resistant Penicillium digitatum infected Valencia oranges assessed as postharvest green mold incidence at 600 mg/L treated for 1 min at 20 degC at 20 hr after fungal conidial inoculation measured after 7 days of storage at 20 degC in presence of 0.5% SBC (water Rvb = 85.8%); assay type: functional
Fruit surface [21] = test: Drug residues on Citrus sinensis cvs. Salustiana (Salustiana oranges) fruit surface at 600 mg/L treated for 1 min at 50 degC postharvest measured after overnight incubation at 17 degC by GC analysis; assay type: ADME; in short: as §1

## c1ccc2[nH]c(-c3cscn3)nc2c1 [THIABENDAZOLE]
Fruit surface [1]
  Drug uptake: 0.69 mg/kg
Cuticular wax [2]
  Drug uptake: 0.54 mg/kg
Penicillium digitatum [3]
  Activity: 14.2%
Fruit [4]
  Drug uptake: 0.65 mg/kg
Inner fruit [5]
  Drug uptake: 0.13 mg/kg
Inner fruit [6]
  Drug uptake: 0.13 mg/kg
Fruit [7]
  Drug uptake: 0.7 mg/kg
Penicillium digitatum [8]
  Activity: 12.11%
Penicillium digitatum [9]
  Activity: 6.26%
Cuticular wax [10]
  Drug uptake: 0.17 mg/kg
Fruit [11]
  Drug uptake: 1.4 mg/kg
Fruit [12]
  Drug uptake: 1.12 mg/kg
Fruit [13]
  Drug uptake: 1.1 mg/kg
Penicillium digitatum [14]
  Activity: 11.84%
Penicillium digitatum [15]
  Activity: 12.23%
Fruit [16]
  Drug uptake: 0.43 mg/kg
Penicillium digitatum [17]
  Activity: 3.98%
Fruit [18]
  Drug uptake: 1.23 mg/kg
Penicillium digitatum [19]
  Activity: 0%
Penicillium digitatum [20]
  Activity: 38.3%
Fruit surface [21]
  Drug uptake: 0.66 mg/kg
